# Compound activity from PubChem BioAssay.
# HSF1 inh: HSF1 inhibition; AID 2098; NIH3T3-HGL HSE-luciferase, MG132-induced, luminescence 8 h; stronger effect = lower value; activity change, negative = inhibition, % at 7.5 µM (by protocol); actives 0.77% (n = 300,000);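 active = more than half of replicate wells show activity change below -50%, luminescence cut by over half; inconclusive = some wells, but at most half, below -50%; inactive = no replicate well below -50%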;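 also: luciferase reports HSF-1 transcriptional activity via heat shock element; 0% = median of DMSO wells and -100% = zero luminescence signal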
# HSF-1 act: increases HSF-1 driven luciferase reporter signal; NIH3T3-HGL HSF-1 luciferase reporter, MG132, 8 h; 100% = twice DMSO control signal; activation, % at 9 µM; actives 1.7% (n = 300,000); AID 504408;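 active = mean replicate activation of at least 50% with a set share of replicates each reaching 50%; inconclusive = only one of those two conditions met; inactive = mean below 50% and too few replicates reaching it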;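 also: 0% = median of the neutral control wells and 100% = twice that signal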
# T cruzi repl: blocks replication of Trypanosoma cruzi; T. cruzi beta-gal in NIH3T3, luminescence, 90 h; actives 1.4% (n = 300,000); inhibition, % (test concentration not listed); AID 1885;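 active = mean inhibition across valid replicates above about 55%, limit read from the data; inconclusive = mean below that limit but half or more replicates reach it; inactive = mean below it, under half of replicates reach it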;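 also: signal also drops with host cell toxicity which is not excluded here; 0% = plate median of DMSO wells and 100% = zero luminescence signal; higher percent means less beta-gal luminescence so fewer parasites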
#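 Read-out: Parasite load inhibition, % | Test system: Mouse NIH/3T3 fibroblasts infected with β-gal-expressing T. cruzi Tulahuen C4 | Amount: 5,000 cells/well | Medium: DMEM, 2% fetal bovine serum | Signal: GalScreen β-gal luminescence, detergent lysis, 60 min | Timing: 3 h attach, ≥90 h co-culture | Also added: Tulahuen C4 trypomastigotes, 5000/well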
# HIF act: HIF pathway transcriptional activation; actives 0.32% (n = 300,000); U2OS HRE-luciferase reporter, luminescence; normalized: DMSO 0%, desferrioxamine 100%; activation, % at 7.5 µM (by protocol); AID 1910;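 active = mean activation of at least 10% of the iron chelator positive control signal, with at least half of replicates also reaching 10%; inconclusive = mean and replicate majority disagree about reaching 10%; inactive = mean and most replicates under 10%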
# Calb FLC: C. albicans growth modulation with fluconazole | C. albicans CaCi-2 + fluconazole, Alamar Blue growth, 48 h | growth inhibition, % (no concentration beside the values) | actives 0.57% (n = 300,000) | AID 1979;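 active = growth inhibition above about 58% in most replicates, limit read from the data, passing the limit was not always enough; inconclusive = exactly half the replicates above a set limit; inactive = most replicates below a set limit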;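 also: all wells also contain fluconazole at 8 µg/ml as a sub-toxic cotreatment; 0% = median of DMSO wells and 100% = median of geldanamycin control wells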
# * hit, by the source's call; ? = inconclusive; · = no result shown. This is a sample that favours compounds with a hit; in the whole collection about 4.4% have one here.
SMILES,HSF1 inh,HSF-1 act,T cruzi repl,HIF act,Calb FLC
COc1cc2c(cc1CN1CCN(C(=O)c3cc(OC)c(OC)c(OC)c3)CC1)OCO2,-6,8,0,0,-1
CC(=O)Nc1cccc(N(C)S(C)(=O)=O)c1,-2,-18,0,-1,11
Cc1nn2c(N3CCN(C4CCCC4)CC3)cc(C(C)(C)C)nc2c1-c1ccccc1,-5,4,-10,0,-1
CC(/C=C/c1ccc2c(c1)OCO2)=N/NC(=O)c1cccnc1,-2,4,-14,0,-20
Cc1ccc(-c2csc(NC(=O)c3ccc(S(=O)(=O)N4CCc5ccccc54)cc3)n2)cc1,-56*,-66,25,0,-4
C=Cn1cc[n+](CC(=O)c2cccs2)c1,13,42,-10,-1,14
Cc1ccc(NC(=O)CCC(=O)N/N=C/c2ccc([N+](=O)[O-])o2)cc1C,12,19,61*,1,7
CCN(c1ccccc1)S(=O)(=O)c1cnc[nH]1,-70*,-76,-2,-27,7
CCOC(=O)C1=C(C)N=c2s/c(=C/c3cccc([N+](=O)[O-])c3O)c(=O)n2C1c1ccccc1 (stereo not drawn),-4,7,11,0,-4
CCN(CC)c1ccc(/C=N/NC(=O)c2cccc(S(=O)(=O)Nc3ccccc3OC)c2)c(O)c1,-16,-17,27,92*,-6
Cc1c(OCC(=O)OC(C)(C)C)ccc2c3c(c(=O)oc12)CCC3,5,11,-3,0,0
O=C(NCC1CCCC(CNC(=O)Nc2ccc(Cl)cn2)C1)Nc1ccc(Cl)cn1 (stereo not drawn),29,56*,60*,0,11
Cc1cccc(OCC(=O)Nc2ccc(N3CCN(S(C)(=O)=O)CC3)cc2)c1C,19,57*,-10,-1,-2
CC(C)NC(=O)Cn1c(SCC(=O)N2CCCc3ccccc32)nc2ccccc21,-2,-10,3,-1,?
O=C(CCC1CCCN(Cc2cccc3c2OCO3)C1)NCc1ccc(F)c(F)c1 (stereo not drawn),-7,-2,62*,0,-19
COc1ccc(S(=O)(=O)N2CCC(C(=O)Nc3cc(Cl)ccc3N3CCOCC3)CC2)cc1OC,-2,-15,5,0,-4
CCN(C(=O)CSc1nnc(CNc2cccc(OC)c2)n1C1CCCCC1)C1CCS(=O)(=O)C1 (stereo not drawn),0,-12,6,0,1
CCOc1ccc(S(=O)(=O)NCCC(=O)NCCCSc2ccccc2)cc1,12,11,-24,2,1
CCC(CC)COC(=O)C1=C(C)NC(=O)NC1c1ccc2c(c1)OCO2 (stereo not drawn),9,19,11,-1,-3
O=C(NCC1CCN(C(=O)c2c(F)c(F)c(F)c(F)c2F)CC1)c1c(F)c(F)c(F)c(F)c1F,-3,2,7,0,17
CC1CCN(CCCn2c(=S)[nH]c3ccccc3c2=O)CC1,-3,2,-5,0,-6
CCCCc1ccc(NC(=S)N2CCC(O)CC2)cc1,-14,-3,-12,0,26
COCc1ccc(CN2CCCC(CCC(=O)NCc3cccc(OC)c3)C2)o1 (stereo not drawn),·,·,59*,0,-10
Cc1cc(Cl)c(OCCOCCN2CCN(C)CC2)c(Br)c1,2,0,59*,0,0
O=c1c2ccccc2[nH]c(=S)n1CCCN1CCC(Cc2ccccc2)CC1,3,-17,56*,0,-1
SMILES,HSF1 inh,HSF-1 act,T cruzi repl,HIF act,Calb FLC
CC1=C(C(=O)OCC2CCCO2)C(c2ccc(C)cc2)C2=C(CC(C)(C)CC2=O)N1 (stereo not drawn),-1,23,7,0,-20
c1ccc(OCc2nc(-c3cccs3)no2)cc1,29,59*,4,4,-10
Cc1oncc1C(=O)Nc1ccc2ccccc2c1,42,66*,1,-20,-5
O=C(CCCn1cncn1)N1CCCC(N2CCN(c3ccccc3F)CC2)C1 (stereo not drawn),-1,2,10,1,5
Cn1cnc2cc(NCc3ccc(Cl)cc3)ccc21,63,66*,-9,4,-20
Clc1ccc(SCCOCCN2CCc3ccccc3C2)cc1,4,3,66*,0,-11
COc1cc(SC)ccc1C(=O)Nc1ccncc1,-2,0,2,1,-6
OCc1cn(-c2ccccc2)nc1-c1cccnc1,2,6,-12,0,-8
COCCOCCn1c(/C=C/c2ccccc2)nc2ccccc21,32,60*,10,1,-3
CCOC(=O)C1CCN(C(=O)C(=O)c2cn(CC(=O)N3CCCCCC3)c3ccccc23)CC1,1,18,62*,0,-15
COC(=O)C1C(=O)N2CCCSC2=C(C#N)C1c1cccs1 (stereo not drawn),-3,4,4,35*,35
COc1ccc(C(=O)Nc2cc(C(F)(F)F)ccc2-n2cnc3ccccc32)cc1,28,65*,-7,-1,?
CC(=O)c1ccc(OCC(=O)NC2CCS(=O)(=O)C2)cc1 (stereo not drawn),-2,-2,7,0,2
CCCc1cc(C(=O)Nc2cc(C)ccc2O)no1,97,120*,-26,3,-20
O=C(Nc1ccncc1)c1cc2ccccc2cc1O,232,261*,3,4,-2
O=C(COC(=O)Cc1ccc(Br)cc1)NCc1ccc(F)cc1,-2,-5,-2,0,12
COc1ccc(-c2nn(-c3ccccc3)cc2C(=O)N/N=C/c2ccc([N+](=O)[O-])o2)cc1,-8,-25,90*,-1,8
O=C1/C(=C/c2ccc([N+](=O)[O-])cc2)Oc2cc(O)ccc21,61,73*,-8,1,22
COc1ccc(NC(=O)Nc2ccon2)cc1OC,4,1,-14,0,9
CCCc1cc(=O)oc2c(CN3CCCC3)c(O)c(Cl)cc12,-4,32,2,-1,44
O=C1c2ccccc2C(Nc2ccc3c(c2)OCCO3)N1c1ccc(Cl)cn1 (stereo not drawn),-54*,-58,39,1,5
O=c1[nH]c2ccccc2cc1CN(Cc1cccnc1)S(=O)(=O)c1ccc([N+](=O)[O-])cc1,28,63*,56*,0,-4
O=C(N/N=C/c1cccc(C(F)(F)F)c1)c1ccc(O)cc1,-74*,-79,-1,2,-6
CC(C)N1CCN(Cc2ccc3c(c2)Cc2ccccc2-3)CC1CCO (stereo not drawn),-3,24,58*,0,-21
O=C1Nc2ccccc2/C1=C/C(=O)c1cccs1,-65*,-71,-7,2,72
O=C(CSc1nnc2c(Cl)cc(C(F)(F)F)cn12)N(Cc1ccccc1)Cc1ccccc1,57,105*,7,0,-1
CCc1ccc(C(C)NC(=O)c2ccncc2)cc1 (stereo not drawn),-1,2,-1,-3,1
COc1ccc(CNC(=O)Cn2nnc3ccccc3c2=O)cc1,3,12,-13,1,-3
COc1ccc(NC2c3ccccc3C(=O)N2c2cccnc2)cc1 (stereo not drawn),-4,-4,-8,0,4
CCOC(=O)c1cccc(NC(=O)CSc2nc(N)cc(N)n2)c1,32,55*,-2,0,0
